eIF4H inh: inhibitors of RNA binding by human eIF4H | inhibition, % at 35 µM | eIF4H fluorescence polarization binding assay | 290,000 compounds, 0.94% hits | Q15056;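 note: calls also rest on retests at 20 µM and on dose response follow-up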
PABP polyA inh: PABP-poly(A) binding inhibition. P11940. 290,000 compounds, 1% hits. AID 2014. inhibition, % at 35 µM. PABP-poly(A) RNA binding, fluorescence polarization;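 note: calls also rest on retests at 20 µM and on dose response follow-up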
SKN-1 block: blocks SKN-1 activity in C. elegans | C. elegans VP596 Pgst-4::GFP/RFP ratio, acrylamide-induced, 24 h | inhibition, % at 21.8 µM | 360,000 compounds, 0.49% hits | AID 624304;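 active = interference check ratio from 0.5 to 1.5 plus GFP to RFP signal ratio inhibition reaching or exceeding a fixed threshold, cut at about 30% in these data, passing the limit was not always enough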
MT1-MMP act inh: inhibitors of human MT1-MMP activation; GFP/RFP ratio change, % at 20 µM; AID 651647; P50281; HT1080 RFP-PRO-GFP cells, GFP/RFP ratio fluorescence, overnight; percent of plate control window, DMSO zero; 360,000 compounds, 0.061% hits;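 active = GFP/RFP ratio change of at least 30% with cell ATP level not reduced by more than half and red fluorescence within 50% of control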
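Assay system – RFP-PRO-GFP reporter HT1080 cells · Compound dosing – single dose of 20 µM compound, 1% DMSO final · Incubation – overnight compound exposure at 37 °C · Measure – GFP/RFP fluorescence ratio · Benchmarks – DMSO wells and RFP-L50D-GFP cells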
PABP1 MLLE inh: inhibitors of microRNA-mediated deadenylation, human PABP1 MLLE binding | inhibition, % at 20 µM | GST-MLLE / FITC-PAM2 fluorescence polarization | AID 588489 | 360,000 compounds, 0.36% hits | P11940; in the data active = inhibition above about 35%, passing the limit was not always enough;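 note: plate controls were DMSO wells with GST-MLLE for no effect and wells lacking GST-MLLE protein for full effect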
Numbers without * were called inactive; ? = inconclusive; . = no result shown; + = active, no number. A selection: hits, their analogues and other compounds. The true share with any hit is near 1.7%. Unless noted, the rule behind the calls is not given here.

SMILES | eIF4H inh | PABP polyA inh | SKN-1 block | MT1-MMP act inh | PABP1 MLLE inh
COc1cccc(CC2(CO)CCCN(Cc3sc(N4CCCC4)nc3Cl)C2)c1 (stereo not given) | 55.9* | 23.1* | 9.2 | -10.6 | 28.1
Cc1csc2nc(CNS(=O)(=O)c3ccc4c(c3)CCCC4)cn12 | 0.3 | -2.9 | 35.6* | -1.2 | -10.8
COCc1cc(=O)n2[nH]c(-c3ccco3)cc2n1 | -0.8 | -2.2 | 14.8 | -1.3 | 15.3
Cc1cccc(N2C(=NC(=O)c3ccccc3)SC3CS(=O)(=O)CC32)c1 (stereo not given) | -3.0 | -3.9 | 25.0 | -3.7 | -4.2
COc1ccc(S(=O)(=O)NC(C)C(=O)Nc2ccc3c(c2)OCCO3)cc1OC (stereo not given) | 4.6 | -0.8 | 24.4 | -3.8 | -0.5
CCCC1(C(=O)OCC)NC(c2ccc(N(C)C)cc2)C2C(=O)N(c3ccc(OCC)cc3)C(=O)C21 (stereo not given) | -1.6 | 3.0 | -20.6 | 0.5 | -12.2
O=C1NC(=O)[C@@H]2C3c4ccccc4C=CN3[C@H](C(=O)c3cccs3)[C@H]12 (stereo not given in full) | 125.6* | 126.3* | . | . | .
CN1C[C@@H]2[C@@H]3C(=O)N(Cc4ccccc4)C(=O)[C@@H]3[C@](C)(C1=O)N2C(=O)c1ccc(Cl)cc1 | . | . | 11.0 | 6.2 | -0.3
COc1nc2ccccc2cc1-c1noc(-c2cccnc2)n1 | 3.8 | -5.8 | . | . | .
COc1ccc(C(C)=O)cc1CSc1nc2cc(Cl)ccc2o1 | 65.2* | 34.6* | -8.6 | 2.7 | -11.5
Cc1c(/C=C2\SC(=Nc3cccc(C(=O)O)c3)NC2=O)c2ccccc2n1C | 0.0 | 63.5* | 8.3 | -19.4 | -174.5
O=C(O)COn1c(-c2ccccc2)nc2ccc([N+](=O)[O-])cc21 | 104.3 | 83.9* | 26.6 | 3.2 | 34.1
COc1ccc(-c2noc(CCC(=O)N3CCN(c4cccc(Cl)c4)CC3)n2)cc1 | . | . | -9.1 | 3.9 | 12.6
CC(Cc1ccccc1)C(=O)N[C@@H](CO)Cc1ccccc1 (stereo not given in full) | + | 71.3* | 7.3 | 0.0 | -2.1
O=C(Nc1ccn(CCCNC2CCN(Cc3ccccc3)CC2)c(=O)n1)OCc1ccccc1 | . | . | 0.3 | -4.3 | -8.8
CC(=O)N1CCc2cc(S(=O)(=O)NCCCN3CCC(C)CC3)ccc21 | -3.1 | 7.1 | 10.0 | 2.9 | -3.1
C[C@@H]1CCC[C@]2(O[C@H](CCO)C[C@@H](O)[C@@H]2O)O1 | . | . | 3.1 | -3.8 | -5.6
O=C(NCC(=O)N1CCN(c2ccccc2O)CC1)c1ccc(Br)o1 | . | . | -18.1 | -3.8 | 0.1
Cc1ccc(CN2C(=O)N/C(=C\c3cccn3-c3cccc(C(=O)O)c3)C2=O)cc1 | 90.1 | 2.6* | -1.4 | 5.2 | 7.4
CCN(CC(=O)NCc1ccc(F)cc1)C(=O)c1ccc2c(c1)OCO2 | . | . | 2.2 | 0.5 | 5.8
COc1cc(/C=N/NC(=O)C(=O)NCc2ccco2)cc(Cl)c1O | ? | 3.8* | 14.9 | 5.8 | 2.8
CN1CCC(=O)N(CCSc2ccc(Br)cc2)CC1 | -1.4 | -2.3 | -0.4 | 2.5 | 11.4
CCCc1cc(=O)oc2cc(C)c(CN3CCCC3)c(O)c12 | 79.9* | 99.2* | 19.8 | -2.1 | -37.0
CC(/C=N\NC(=O)CN1CCN(Cc2ccccc2)CC1)=C\c1ccco1 | ? | + | -4.8 | 2.2 | 11.5
Cc1cc(C)c2c(CN3CCCC3)cc(=O)oc2c1 | . | . | 16.1 | 1.4 | -1.8
SMILES | eIF4H inh | PABP polyA inh | SKN-1 block | MT1-MMP act inh | PABP1 MLLE inh
NS(=O)(=O)c1ccc(CNC(=O)Cc2ccsc2)cc1 | 0.3 | -5.3 | 22.2 | -5.0 | 1.0
Cc1ccc(/C=C/C(=O)Nc2nn[nH]n2)o1 | 38.0 | 5.9 | -6.3 | -7.6 | 36.4*
CCOC(=O)CSc1ccc(S(=O)(=O)N2CCCCC2)cc1[N+](=O)[O-] | -0.7 | 89.8 | 5.8 | -0.6 | -0.7
COc1ccccc1NC(=O)Cc1nnc(SCC(=O)c2ccc(F)cc2)n1C | -0.9 | -15.2 | 6.9 | 3.4 | -1.1
CN1C(=O)/C(=C2/C=CC=CN2C)OC1=S | -7.8 | -3.1 | 7.9 | 1.7 | 40.4*
CC1CCN(S(=O)(=O)c2ccc(C(=O)N3CCOCC3)cc2)CC1 | 3.5 | 8.8 | 38.7* | 1.2 | 1.2
O=C(CC1SC(N2CCOCC2)=NC1=O)Nc1ccccc1Cl (stereo not given) | . | . | -13.5 | -3.0 | 9.0
COc1cc(-c2noc(C)c2/C=C/c2ccc(C(=O)O)cc2)cc(OC)c1OC | 100.4* | 66.4* | -6.4 | -3.2 | 4.7
CC(C)CN1C(=O)c2ccc(C(=O)Nc3ccc(O)cc3C(=O)O)cc2C1=O | 1.3 | 10.7 | 0.6 | -1.3 | -1.8
CCN1CCN(c2cc(C)c3cc(NC(=S)N4CCCC4)ccc3n2)CC1 | 7.5 | -5.1 | -4.4 | 0.0 | -81.2
O=c1cc(CO)oc(C(Nc2ccccn2)c2ccsc2)c1O (stereo not given) | 71.4* | 47.5* | . | . | .
CCc1cc2c(=O)nc3n(c2s1)Cc1ccccc1/C3=C(/O)c1ccc(F)cc1 | 70.8* | 79.6* | 13.8 | -23.0 | 11.6
COc1ccc(N(CC(=O)NCc2ccc(F)cc2)C(=O)Cn2nnc(-c3ccc(C)o3)n2)cc1OC | 2.7 | -10.6 | 14.9 | -6.4 | 17.1
Fc1ccccc1NC(=S)NN(Cc1ccccc1)c1ccccc1 | -18.2 | -5.5 | 39.4* | -1.7 | -29.3
COc1cccc2sc3ccc(NCc4ccc5c(c4)OCO5)cc3c(=O)c12 | 52.5* | 12.5 | -2.2 | 1.6 | 8.2
COc1ccc(OC)c(S(=O)(=O)N2CCN(C(=O)c3cc(C4CC4)nn3-c3ccccc3)CC2)c1 | . | . | -8.4 | -0.7 | 67.8*
N=C(N)SCP(=O)(c1ccccc1)c1ccccc1 | 5.8 | -4.8 | -6.0 | -4.5 | 37.9*
CCN1CCN(C(=O)C2CCN(S(=O)(=O)c3ccc(SC)cc3)CC2)CC1 | 10.6 | 12.9 | 21.1 | 1.5 | 10.1
Cc1ccc(N(CC(=O)Nc2ccc(S(=O)(=O)N3CCOCC3)cc2)S(C)(=O)=O)cc1C | -10.0 | 0.7 | 28.6 | -2.7 | 10.8
CN(CCOc1ccc(Cl)cc1)C(=O)c1cc(-c2ccco2)nc2ccccc12 | . | . | 4.1 | -2.5 | -5.4
Cc1cc(C(=O)CSc2n[nH]c(N)n2)c(C)n1-c1ccc(F)cc1 | 76.2* | 6.2* | 21.0 | -3.0 | -7.5
COc1ccc(C(C(=O)NC2CCCC2)N(C(=O)c2snc(-c3ccc(F)cc3)c2N)c2ccc(OC)cc2)cc1 (stereo not given) | 3.8 | 12.5 | -1.3 | -10.5 | -5.7
Cc1ccc(NC(=O)CN2CCc3ccccc3C2)cc1F | -4.0 | 12.5 | -7.3 | 6.6 | -9.5
CC(=O)[C@@H]1[C@@H]2C(=O)N(C3CCCCC3)C(=O)[C@@H]2C2c3ccccc3C=CN21 (stereo not given in full) | 18.1 | 9.2 | . | . | .
Cc1cccc(/C=C/c2nc3ccccc3c(=O)n2Cc2ccccc2)c1 | 76.1* | 19.7* | 4.7 | -9.7 | -2.7
SMILES | eIF4H inh | PABP polyA inh | SKN-1 block | MT1-MMP act inh | PABP1 MLLE inh
N#Cc1ccc(OCC(=O)NCC2COc3ccccc3O2)cc1 (stereo not given) | . | . | -2.3 | -3.2 | -5.3
COc1cccc(NC(=O)CN2CCc3ccccc3C2)c1 | 1.6 | -0.8 | 35.5* | -1.0 | 7.0
CN(C)c1ccc(C=c2c3ccccc3n3c2cc(-c2ccccc2)[n+]3C)cc1 | . | . | 82.9 | 9.5 | -125.6
Cc1cccc2cc(=O)[nH]c(C)c12 | 0.2 | 55.1* | 0.9 | -1.2 | -85.6
O=C1NC(c2ccccc2Br)=N/C1=C\c1ccco1 | 57.1* | 47.3* | 4.6 | -2.6 | 3.7
CCOC(=O)c1c(C)[nH]c(C(=O)OCC(=O)N2CCN(S(=O)(=O)c3ccccc3)CC2)c1C | -10.0 | -10.8 | 42.2* | -3.3 | -3.9

Source: PubChem
